# Tests used:
# Format in all cases: functional
# Enterococcus faecalis [1] = test: MIC value was measured against streptococcus faecalis X66
# Outline: (§1)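 Susceptibility determined by standard agar-dilution method against a panel of bacterial strains.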
# Staphylococcus aureus [2] = test: MIC value measured against staphylococcus aureus X1
# Haemophilus influenzae [3] = test: MIC value was measured against haemophilus influenzae CL
# Streptococcus pyogenes [4] = test: MIC value measured against streptococcus pyogenes C203
# Streptococcus pyogenes [5] = test: Effective dose against mice infected with streptococcus pyogenes after peroral administration (in vivo); conditions: in Mus musculus, po
# Staphylococcus aureus [6] = test: Effective dose against mice infected with Staphylococcus aureus after peroral administration (in vivo); conditions: in Mus musculus, po
# Streptococcus pneumoniae [7] = test: Effective dose against mice infected with streptococcus pneumoniae after peroral administration (in vivo); conditions: in Mus musculus, po
# Streptococcus pneumoniae [8] = test: MIC value was measured against streptococcus pneumoniae park1; outline: as §1
# [9] = test system: Staphylococcus epidermidis; test: microbe, parasite or virus in culture
# Enterococcus faecalis [10] = test: MIC value was measured against streptococcus faecalis.
# Streptococcus pneumoniae [11] = test: MIC value measured against streptococcus pneumoniae Park1
# Haemophilus influenzae [12] = test: MIC value was measured against haemophilus influenzae.; outline: as §1
SMILES,MIC (Enterococcus faecalis [1]) [µg/mL],MIC (Staphylococcus aureus [2]) [µg/mL],MIC (Haemophilus influenzae [3]) [µg/mL],MIC (Streptococcus pyogenes [4]) [µg/mL],MIC (Streptococcus pneumoniae [8]) [µg/mL],MIC [9] [µg/mL],MIC (Enterococcus faecalis [10]) [µg/mL],MIC (Streptococcus pneumoniae [11]) [µg/mL],MIC (Haemophilus influenzae [12]) [µg/mL],ED50 (Streptococcus pyogenes [5]) [mg/kg],ED50 (Staphylococcus aureus [6]) [mg/kg],ED50 (Streptococcus pneumoniae [7]) [mg/kg]
CC[C@H]1OC(=O)[C@H](C)[C@@H](OC2CC(C)(OC)C(O)C(C)O2)[C@H](C)[C@@H](OC2OC(C)CC(N(C)C)C2O)[C@](C)(O)C[C@@H](C)[C@H]2[C@H](C)[C@@H](OCN2C(C)C)[C@]1(C)O (some centres not stated),0.25,1,4,0.12,0.06,0.5,–,–,–,7,9,6
CC[C@H]1OC(=O)[C@H](C)[C@@H](OC2CC(C)(OC)C(O)C(C)O2)[C@H](C)[C@@H](OC2OC(C)CC(N(C)C)C2O)[C@](C)(O)C[C@@H](C)[C@@H](N)[C@H](C)[C@@H](O)[C@H]1C (some centres not stated),–,2,16,0.25,–,1,1,–,–,–,–,–
CC[C@H]1OC(=O)[C@H](C)[C@@H](OC2CC(C)(OC)C(O)C(C)O2)[C@H](C)[C@@H](OC2OC(C)CC(N(C)C)C2O)[C@](C)(O)C[C@@H](C)[C@H](NCCCCN)[C@H](C)[C@@H](O)[C@]1(C)O (some centres not stated),–,4,64,0.12,–,4,8,4,–,–,–,–
CC[C@H]1OC(=O)[C@H](C)[C@@H](OC2CC(C)(OC)C(O)C(C)O2)[C@H](C)[C@@H](OC2OC(C)CC(N(C)C)C2O)[C@](C)(O)C[C@@H](C)/C(=N\O)[C@H](C)[C@@H](O)[C@H]1C (some centres not stated),–,0.5,1,0.015,–,0.25,1,0.008,–,–,–,–
CC[C@H]1OC(=O)[C@H](C)[C@@H](OC2CC(C)(OC)C(O)C(C)O2)[C@H](C)[C@@H](OC2OC(C)CC(N(C)C)C2O)[C@](C)(O)C[C@@H](C)[C@H](NCCCc2ccccc2)[C@H](C)[C@@H](O)[C@]1(C)O (some centres not stated),0.06,1,2,0.015,0.015,0.5,–,–,–,14,37,17
CC[C@H]1OC(=O)[C@H](C)[C@@H](OC2CC(C)(OC)C(O)C(C)O2)[C@H](C)[C@@H](OC2OC(C)CC(N(C)C)C2O)[C@](C)(O)C[C@@H](C)/C(=N\O)[C@H](C)[C@@H](O)[C@]1(C)O (some centres not stated),–,0.25,0.5,0.008,–,0.06,0.06,0.008,–,–,–,–
CC[C@H]1OC(=O)[C@H](C)[C@@H](OC2CC(C)(OC)C(O)C(C)O2)[C@H](C)[C@@H](OC2OC(C)CC(N(C)C)C2O)[C@](C)(O)C[C@@H](C)[C@H]2[C@H](C)[C@@H](OCN2Cc2ccccc2)[C@]1(C)O (some centres not stated),0.5,1,4,0.12,0.06,0.5,–,–,–,16,> 50,15
CCCCCCCCCCN[C@@H]1[C@H](C)[C@@H](O)[C@](C)(O)[C@@H](CC)OC(=O)[C@H](C)[C@@H](OC2CC(C)(OC)C(O)C(C)O2)[C@H](C)[C@@H](OC2OC(C)CC(N(C)C)C2O)[C@](C)(O)C[C@H]1C (some centres not stated),–,1,2,0.015,–,1,–,0.015,2,> 50,> 50,> 50
CCCCCN[C@@H]1[C@H](C)[C@@H](O)[C@](C)(O)[C@@H](CC)OC(=O)[C@H](C)[C@@H](OC2CC(C)(OC)C(O)C(C)O2)[C@H](C)[C@@H](OC2OC(C)CC(N(C)C)C2O)[C@](C)(O)C[C@H]1C (some centres not stated),–,0.5,1,0.06,–,0.5,–,0.015,1,9,25,14
CC[C@H]1OC(=O)[C@H](C)[C@@H](OC2CC(C)(OC)C(O)C(C)O2)[C@H](C)[C@@H](OC2OC(C)CC(N(C)C)C2O)[C@](C)(O)C[C@@H](C)[C@H]2[C@H](C)[C@@H](OCN2C(C)CCCN(CC)CC)[C@]1(C)O (some centres not stated),2,8,8,0.5,0.5,8,–,–,–,–,–,–
CCCCCCN[C@@H]1[C@H](C)[C@@H](O)[C@](C)(O)[C@@H](CC)OC(=O)[C@H](C)[C@@H](OC2CC(C)(OC)C(O)C(C)O2)[C@H](C)[C@@H](OC2OC(C)CC(N(C)C)C2O)[C@](C)(O)C[C@H]1C (some centres not stated),–,1,4,0.12,–,0.25,–,0.008,4,18,39,14
CCCCCCCCN[C@@H]1[C@H](C)[C@@H](O)[C@](C)(O)[C@@H](CC)OC(=O)[C@H](C)[C@@H](OC2CC(C)(OC)C(O)C(C)O2)[C@H](C)[C@@H](OC2OC(C)CC(N(C)C)C2O)[C@](C)(O)C[C@H]1C (some centres not stated),–,0.5,1,0.015,–,0.25,–,0.015,1,23,> 50,46

# The remaining molecules from weak to strong by MIC (Staphylococcus aureus [2]), led by results:
MIC (Enterococcus faecalis [1]) [µg/mL],MIC (Staphylococcus aureus [2]) [µg/mL],MIC (Haemophilus influenzae [3]) [µg/mL],MIC (Streptococcus pyogenes [4]) [µg/mL],MIC (Streptococcus pneumoniae [8]) [µg/mL],MIC [9] [µg/mL],MIC (Enterococcus faecalis [10]) [µg/mL],MIC (Streptococcus pneumoniae [11]) [µg/mL],MIC (Haemophilus influenzae [12]) [µg/mL],SMILES,ED50 (Streptococcus pyogenes [5]) [mg/kg],ED50 (Staphylococcus aureus [6]) [mg/kg],ED50 (Streptococcus pneumoniae [7]) [mg/kg]
0.12,1,4,0.5,–,1,–,–,–,CC[C@H]1OC(=O)[C@H](C)[C@@H](OC2CC(C)(OC)C(O)C(C)O2)[C@H](C)[C@@H](OC2OC(C)CC(N(C)C)C2O)[C@](C)(O)C[C@@H](C)[C@H](NCCC2=C(C)CCCC2(C)C)[C@H](C)[C@@H](O)[C@]1(C)O (some centres not stated),> 50,> 50,> 50
0.25,1,4,0.008,0.008,0.5,–,–,–,CC[C@H]1OC(=O)[C@H](C)[C@@H](OC2CC(C)(OC)C(O)C(C)O2)[C@H](C)[C@@H](OC2OC(C)CC(N(C)C)C2O)[C@](C)(O)C[C@@H](C)[C@H](NCC#Cc2ccccc2)[C@H](C)[C@@H](O)[C@]1(C)O (some centres not stated),27,> 50,34
0.5,1,4,0.12,0.06,1,–,–,–,CC[C@H]1OC(=O)[C@H](C)[C@@H](OC2CC(C)(OC)C(O)C(C)O2)[C@H](C)[C@@H](OC2OC(C)CC(N(C)C)C2O)[C@](C)(O)C[C@@H](C)[C@H]2[C@H](C)[C@@H](OCN2C2CCCC2)[C@]1(C)O (some centres not stated),10,> 50,9
0.25,0.5,2,0.06,0.015,0.5,–,–,–,CC[C@H]1OC(=O)[C@H](C)[C@@H](OC2CC(C)(OC)C(O)C(C)O2)[C@H](C)[C@@H](OC2OC(C)CC(N(C)C)C2O)[C@](C)(O)C[C@@H](C)[C@H](NCc2ccccc2)[C@H](C)[C@@H](O)[C@]1(C)O (some centres not stated),9,> 50,11
0.12,0.25,1,0.008,0.008,0.12,–,–,–,CCCN1CO[C@@H]2[C@@H](C)[C@@H]1[C@H](C)C[C@@](C)(O)[C@H](OC1OC(C)CC(N(C)C)C1O)[C@@H](C)[C@H](OC1CC(C)(OC)C(O)C(C)O1)[C@@H](C)C(=O)O[C@H](CC)[C@@]2(C)O (some centres not stated),5,7,5
–,0.25,1,0.015,–,0.12,0.12,0.015,–,CC[C@H]1OC(=O)[C@H](C)[C@@H](OC2CC(C)(OC)C(O)C(C)O2)[C@H](C)[C@@H](OC2OC(C)CC(N(C)C)C2O)[C@](C)(O)C[C@@H](C)[C@H](N)[C@H](C)[C@@H](O)[C@H]1C (some centres not stated),–,–,–

# From ChEMBL document CHEMBL1125014, “Synthesis and structure-activity relationships of new 9-N-alkyl derivatives of 9(S)-erythromycylamine” (1990)
